Keap1 Nrf2 FP: disrupts human Keap1 binding to Nrf2 peptide. actives 0.15% (n = 340,000). Keap1 Kelch-Nrf2 peptide fluorescence polarization, 1536-well. inhibition, % at 9.4 µM. AID 504523. Q14145; in the data active = inhibition above about 12%;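 also: human Keap1 Kelch domain with fluorescein labeled Nrf2 9mer peptide probe; 0% = neutral control wells and 100% = peptide positive control; higher means more block of Keap1 binding to Nrf2 peptide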
C-LANA FP: blocks KSHV LANA C-terminal domain binding to DNA; inhibition, % at 9 µM; AID 504423; actives 0.078% (n = 340,000); MBP-C-LANA/FAM-LBS DNA binding, fluorescence polarization;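 active = highest replicate inhibition at or above 60% at 9 µM, even if other replicates fall short; inactive = all replicates below 60% inhibition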;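 also: 0% = neutral control wells and 100% = 4 µM acridine orange control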
CAL PDZ FP-1: inhibitors of human CAL PDZ peptide binding | Q9HD26 | purified CAL PDZ, TMR-peptide fluorescence polarization, 1 h | inhibition, % at 24.9 µM | actives 0.92% (n = 300,000);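 active = mean inhibition of at least 30% with at least half of replicates also reaching 30%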;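 also: 0% = DMSO neutral control and 100% = excess unlabeled competitor peptide PRC23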
CaV13 FRET inh: Primary screen for inhibitors of IQ motif and Ca2+-dependent inactivation inhibitor domain binding in CACNA1D, Förster resonance energy transfer in living cells, …; inhibition, % at 12.3 µM; actives 0.098% (n = 340,000); HEK cells, CFP/YFP FRET ICDI-IQ, plate reader, 10 min; percent FRET-ratio fall versus neutral wells;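 active = mean replicate inhibition of at least 30% and at least 1% of replicates passing that level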;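 also: 0% = median of the neutral control wells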
LANA-H2B inh: blocks KSHV LANA binding to histone H2A/H2B; Q9QR71; cell-free LANA-H2A/H2B peptide, fluorescence polarization; inhibition, % (no concentration beside the values); actives 0.6% (n = 320,000); in the data active = inhibition mostly above about 10%, no sharp cut-off; inactive = mostly below about 6.7%
Target sequence (Q9QR71 whole entry, looked up): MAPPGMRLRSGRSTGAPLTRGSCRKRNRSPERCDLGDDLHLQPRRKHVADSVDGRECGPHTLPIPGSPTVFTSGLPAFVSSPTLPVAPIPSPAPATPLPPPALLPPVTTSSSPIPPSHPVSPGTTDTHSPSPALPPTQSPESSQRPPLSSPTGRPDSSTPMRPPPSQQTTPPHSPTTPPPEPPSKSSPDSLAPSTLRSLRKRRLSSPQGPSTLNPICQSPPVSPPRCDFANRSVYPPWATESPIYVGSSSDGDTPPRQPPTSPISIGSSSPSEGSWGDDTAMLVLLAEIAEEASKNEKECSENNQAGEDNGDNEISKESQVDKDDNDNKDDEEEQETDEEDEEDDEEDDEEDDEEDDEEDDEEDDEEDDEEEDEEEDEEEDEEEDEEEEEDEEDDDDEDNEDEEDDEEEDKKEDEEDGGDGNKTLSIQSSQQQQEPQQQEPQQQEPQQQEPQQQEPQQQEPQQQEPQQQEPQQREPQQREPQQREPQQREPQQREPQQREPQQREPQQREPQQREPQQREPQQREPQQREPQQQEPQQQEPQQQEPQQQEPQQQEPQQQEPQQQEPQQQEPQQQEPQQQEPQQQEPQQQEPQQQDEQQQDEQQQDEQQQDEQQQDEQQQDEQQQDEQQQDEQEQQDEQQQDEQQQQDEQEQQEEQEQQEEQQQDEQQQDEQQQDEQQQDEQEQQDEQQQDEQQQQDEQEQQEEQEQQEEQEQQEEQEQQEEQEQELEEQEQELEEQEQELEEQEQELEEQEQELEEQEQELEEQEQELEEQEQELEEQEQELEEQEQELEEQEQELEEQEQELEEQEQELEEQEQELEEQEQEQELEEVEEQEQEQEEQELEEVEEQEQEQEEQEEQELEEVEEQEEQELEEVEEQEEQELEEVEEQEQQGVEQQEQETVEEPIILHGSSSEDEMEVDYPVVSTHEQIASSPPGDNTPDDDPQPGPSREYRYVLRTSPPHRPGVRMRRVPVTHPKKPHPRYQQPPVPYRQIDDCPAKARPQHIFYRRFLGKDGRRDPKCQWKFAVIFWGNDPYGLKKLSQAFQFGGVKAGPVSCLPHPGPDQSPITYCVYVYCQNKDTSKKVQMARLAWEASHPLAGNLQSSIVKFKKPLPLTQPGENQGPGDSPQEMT
CAL PDZ FP-2: inhibitors of human CAL PDZ peptide binding. actives 0.02% (n = 330,000). inhibition, % at 20 µM. purified CAL PDZ, TMR-peptide fluorescence polarization, 1 h. Q9HD26;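 active = highest replicate inhibition of at least 40%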;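 also: plate controls were DMSO neutral control wells for no effect and unlabeled competitor peptide control wells for full effect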
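Assay system – tagged CAL PDZ protein CerCALP, purified · Timing – 1 h at RT · Compound – single point, 20 µM · Measured by – fluorescence polarization from S- and P-plane intensities, G-factor corrected · Evaluation – inhibition from polarization loss · Probe or stimulus – TMR reporter peptide T*-PRC34 · Buffer or medium – pH 7.4 phosphate-saline buffer, reducing agent, detergent, IgG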
The depositor's hits bear a star. Hits are enriched below; roughly 1.5% of the tested compounds scored in any of these assays.

Results for Cc1ccc2[nH]c3c(c2c1)CN(C(=O)CN1CCCCC1)CC3 ?
CaV13 FRET inh: -6; LANA-H2B inh: 1

Results for CCC(C)NCCOCCOc1ccc(Cl)c(C)c1C (centres undefined) ?
Keap1 Nrf2 FP: 2; C-LANA FP: 1; CAL PDZ FP-1: -5; CaV13 FRET inh: -3; LANA-H2B inh: 1; CAL PDZ FP-2: -3

Results for Cc1ccc(NC(=O)C(c2ccccc2)N(C)C)cc1Cl (centres undefined) ?
Keap1 Nrf2 FP: 1; C-LANA FP: 1; CAL PDZ FP-1: 4; LANA-H2B inh: 12*; CAL PDZ FP-2: -1

Results for Cc1ccc(C)c(N(CC(=O)N2CCCC2)S(C)(=O)=O)c1 ?
Keap1 Nrf2 FP: -8; C-LANA FP: 0; CAL PDZ FP-1: 77*; CaV13 FRET inh: 6; LANA-H2B inh: 5; CAL PDZ FP-2: 4

Results for CN(C)c1ncc(S(=O)(=O)c2ccccc2)c(N)n1 ?
Keap1 Nrf2 FP: 2; C-LANA FP: 0; CAL PDZ FP-1: -1; CaV13 FRET inh: -3; LANA-H2B inh: 3; CAL PDZ FP-2: 0

Results for CCC(C)N(C(=O)c1csnn1)C(C(=O)NCc1ccc(F)cc1)c1ccccc1F (centres undefined) ?
Keap1 Nrf2 FP: 4; C-LANA FP: 0; CAL PDZ FP-1: 3; CaV13 FRET inh: -5; LANA-H2B inh: 0; CAL PDZ FP-2: -2

How did CCn1c(NC(=O)C(C)C)c2ccccc2nc1=O do in these assays?
Keap1 Nrf2 FP: -1; C-LANA FP: -1; CAL PDZ FP-1: 3; CaV13 FRET inh: 0; LANA-H2B inh: 11*; CAL PDZ FP-2: 0

How did C[C@@H]1COc2cc(NCCO)ccc2S(=O)(=O)N1 do in these assays?
CaV13 FRET inh: -8

Results for COc1ccccc1CNC(=O)CC1Sc2ccccc2NC1=O (centres undefined) ?
Keap1 Nrf2 FP: 2; C-LANA FP: 1; CAL PDZ FP-1: 62*; CaV13 FRET inh: 0; LANA-H2B inh: 0; CAL PDZ FP-2: 0

Results for Cc1ccc(O)c(C(=O)C=Cc2ccccc2)c1 ?
Keap1 Nrf2 FP: 2; C-LANA FP: -10; CAL PDZ FP-1: -5; CaV13 FRET inh: -6; CAL PDZ FP-2: -1

Results for COc1ccc(CCNC(=O)c2ccc(CS(=O)(=O)c3ccc(Cl)cc3)o2)cc1OC ?
Keap1 Nrf2 FP: -3; C-LANA FP: -1; CaV13 FRET inh: -3; LANA-H2B inh: 27*; CAL PDZ FP-2: -2

What do the screens show for `Cc1ccc(NC(=O)c2nc(C)n(-c3ccc([N+](=O)[O-])cc3)n2)cc1`?
Keap1 Nrf2 FP: -1; C-LANA FP: 1; CAL PDZ FP-1: -2; LANA-H2B inh: 5; CAL PDZ FP-2: 0

Results for CC(OC(=O)CNC(=O)COc1ccccc1)C(=O)N(C)Cc1ccccc1 (centres undefined) ?
Keap1 Nrf2 FP: -2; C-LANA FP: 0; CAL PDZ FP-1: 4; CaV13 FRET inh: -5; LANA-H2B inh: 2; CAL PDZ FP-2: -2

Results for C=CCn1c(-c2cccc3ccccc23)n[nH]c1=S ?
Keap1 Nrf2 FP: -5; C-LANA FP: 3; CAL PDZ FP-1: 50*; CaV13 FRET inh: -3; LANA-H2B inh: 0; CAL PDZ FP-2: -1

Results for CC1CN(C(=S)Nc2ccccc2)N(c2ccccc2)C1 (centres undefined) ?
Keap1 Nrf2 FP: 3; C-LANA FP: 2; CAL PDZ FP-1: 67*; CaV13 FRET inh: 1; LANA-H2B inh: -3; CAL PDZ FP-2: -1

What do the screens show for `O=C(Nc1ccc(S(=O)(=O)Nc2cnc3ccccc3n2)cc1)c1cc(F)c(F)cc1Cl`?
Keap1 Nrf2 FP: 3; C-LANA FP: 0; CAL PDZ FP-1: -3; CaV13 FRET inh: -4; LANA-H2B inh: 22*; CAL PDZ FP-2: -4

What do the screens show for `O=S(=O)(O)c1cc(Cl)cc(N=Nc2ccc(O)cc2O)c1O`?
Keap1 Nrf2 FP: -2; C-LANA FP: 84*; CAL PDZ FP-1: 0; CaV13 FRET inh: -17; CAL PDZ FP-2: 1

Results for CC1CCN(C(=O)CCNS(=O)(=O)c2ccc(Br)cc2)CC1 ?
Keap1 Nrf2 FP: -1; C-LANA FP: 0; CaV13 FRET inh: -3; LANA-H2B inh: 24*; CAL PDZ FP-2: 0

How did O=c1c(Br)c(Br)cnn1-c1ccccc1 do in these assays?
Keap1 Nrf2 FP: 1; C-LANA FP: 1; CAL PDZ FP-1: 32*; CaV13 FRET inh: -2; CAL PDZ FP-2: -1

How did O=C(N[C@H](C(=O)N1CCC[C@H]1C(=O)NCCc1ccccc1Cl)c1ccccc1)c1ccco1 do in these assays?
CaV13 FRET inh: -10

How did OCCOCCN1CCN(C2=Nc3ccccc3Sc3ccccc32)CC1 do in these assays?
Keap1 Nrf2 FP: inactive; C-LANA FP: 0; CAL PDZ FP-1: -5; CaV13 FRET inh: -5; LANA-H2B inh: 2; CAL PDZ FP-2: 1

What do the screens show for `O=C(Nc1ccccc1N1CCOCC1)c1ccc(Cl)c(S(=O)(=O)NCc2ccco2)c1`?
Keap1 Nrf2 FP: 1; C-LANA FP: 1; CAL PDZ FP-1: 91*; CaV13 FRET inh: -6; LANA-H2B inh: -4; CAL PDZ FP-2: 1

How did CCN(c1ccc(NC(=O)COC(=O)CCc2cc(OC)c(OC)c(OC)c2)cc1)C(C)C do in these assays?
Keap1 Nrf2 FP: -5; C-LANA FP: 1; CAL PDZ FP-1: -3; CaV13 FRET inh: 5; CAL PDZ FP-2: -2

What do the screens show for `O=C(COC(=O)CCSc1ccccc1)Nc1cc(F)ccc1F`?
Keap1 Nrf2 FP: 3; C-LANA FP: 0; CAL PDZ FP-1: 46*; CaV13 FRET inh: -5; LANA-H2B inh: -1; CAL PDZ FP-2: 0

Results for COc1ccc(NC(C)=O)cc1NC(=O)c1ccc(C#N)cc1 ?
Keap1 Nrf2 FP: -5; C-LANA FP: 4; CAL PDZ FP-1: 31*; CaV13 FRET inh: -4; LANA-H2B inh: -9; CAL PDZ FP-2: -2

Results for COc1ccc(-c2ncc(CN3CCN(CCC(C)C)C(CCO)C3)cn2)cc1 (centres undefined) ?
Keap1 Nrf2 FP: -2; C-LANA FP: 0; CAL PDZ FP-1: 93*; CaV13 FRET inh: -4; LANA-H2B inh: -4; CAL PDZ FP-2: -2

Results for O=C(Nc1cccc([N+](=O)[O-])c1)c1cc(S(=O)(=O)Nc2ccccn2)ccc1Cl ?
Keap1 Nrf2 FP: 0; C-LANA FP: -3; CAL PDZ FP-1: 44*; CaV13 FRET inh: -3; LANA-H2B inh: -1; CAL PDZ FP-2: 0

Results for COC(=O)[C@]12C[C@H](CC(=O)N3CCSCC3)C(=O)N(Cc3ccc4c(c3)OCO4)C1=C[C@H](COCc1ccccc1)O[C@@H]2C ?
CaV13 FRET inh: -10

Screening results as filed in PubChem BioAssay.
